Activity calls are given as the source filed them. The rule behind the calls is not given here.
Key:
[1] = test system: H9c2; test: Antioxidant activity in rat H9c2 cells assessed as protection against H2O2-induced hypoxic injury by measuring cell viability at 1 uM preincubated for 4 hrs followed by H2O2 stimulation for 1 hr by MTT assay relative to control; assay type: functional
Outline: (§1)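 H9c2 cells at 1 × 10^5 cells/mL, 100 μL per well in triplicate, left 18 h. Compound diluted in DMSO; DMSO alone as negative control. 4 h pretreatment, then 400 nM H2O2 for 1 h. Medium removed and MTT added for 2-4 h, formazan dissolved in DMSO, absorbance at 570 nm. Medium-only wells gave the blank.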

[2] = test system: H9c2; test: Antioxidant activity in rat H9c2 cells assessed as protection against H2O2-induced hypoxic injury by measuring cell viability at 10 uM preincubated for 4 hrs followed by H2O2 stimulation for 1 hr by MTT assay relative to control; assay type: functional; outline: as §1
[3] = test system: H9c2; test: Antioxidant activity in rat H9c2 cells assessed as protection against H2O2-induced hypoxic injury by measuring cell viability preincubated for 4 hrs followed by H2O2 stimulation for 1 hr by MTT assay relative to control; assay type: functional; details: time 5 hrs, read-out: ED50 (the source's name)
Outline: (§2)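 ED50 taken from log dose against % viability. Viability also reported at the EC50 concentration. Means ± SEM from three independent experiments.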

[4] = test system: H9c2; test: Antioxidant activity in rat H9c2 cells assessed as protection against H2O2-induced hypoxic injury by measuring cell viability at ED50 concentration preincubated for 4 hrs followed by H2O2 stimulation for 1 hr by MTT assay relative to control; assay type: functional; details: time 5 hrs; outline: as §2
[5] = test system: H9c2; test: Cytoprotective activity against H2O2-induced injury in rat H9c2 cells assessed as reduction in LDH release at 1 uM preincubated for 4 hrs followed by H2O2 stimulation for 1 hr by LDH assay; assay type: functional, cell-based; details: time 5.0 hrs
Outline: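 Cells at 5 × 10^4 per well in triplicate, 18 h, then 4 h compound and 1 h H2O2. Model wells had H2O2 without compound; controls had DMSO. 50 μL medium mixed with 2X LDH assay buffer, kept in the dark at 22-25 °C for 10-30 min, read at 490-520 nm. Activity blank-subtracted, normalised to BCA protein of the lysed cells, and expressed relative to model wells.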

[6] = test system: H9c2; test: Anti-oxidative effect in rat H9c2 cells assessed as reduction in H2O2-induced MnSOD activity at 10 uM preincubated for 4 hrs followed by H2O2 stimulation for 1 hr by WST-8 assay; assay type: functional, cell-based; details: time 5.0 hrs
Outline: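 H9c2 cells (ATCC) grown in high-glucose DMEM with 10% FBS at 37 °C, 5% CO2, used at 80-90% confluence and serum-starved 12 h. Compound given 4 h, then medium replaced by DMEM with 500 nM H2O2 for 1 h. Lysate spun 15,000g for 15 min. Cu/Zn SOD blocked with 1 mmol/L KCN, MnSOD read by WST-8 kit, expressed as U/mg protein.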

[7] = test system: H9c2; test: Antiapoptotic activity in rat H9c2 cells assessed as restoration of H2O2-induced bcl-2 downregulation at 1 uM preincubated for 4 hrs followed by H2O2 stimulation for 1 hr by Western blotting analysis; assay type: functional, cell-based; details: time 5.0 hrs
Outline: (§3)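 Serum-starved (12 h) H9c2 cells were pretreated 4 h, then exposed to 500 nM H2O2 in DMEM for 1 h. Lysis on ice with protease/phosphatase inhibitors, then 13,000 g at 4 °C for 15 min. 20 μg protein run on 8-12% SDS-PAGE and blotted to PVDF. Probed overnight at 4 °C for caspase-3, pro-caspase-3, Bcl-2 and GAPDH, with chemiluminescent detection.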

[8] = test system: H9c2; test: Antiapoptotic activity in rat H9c2 cells assessed as reduction in H2O2-induced caspase-3 activation at 1 uM preincubated for 4 hrs followed by H2O2 stimulation for 1 hr by Western blotting analysis; assay type: functional, cell-based; details: time 5.0 hrs; outline: as §3
[9] = test system: H9c2; test: Antiapoptotic activity in rat H9c2 cells assessed as reduction in H2O2-induced mitochondrial membrane potential loss at 1 uM preincubated for 4 hrs followed by H2O2 stimulation for 1 hr by JC1 staining based fluorescence microscopic analysis; assay type: functional, cell-based; details: time 5.0 hrs
Outline: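 Pretreatment 4 h before 400 nM H2O2. Cells washed in cold PBS pH 7.4 and loaded with 0.5 μg/mL JC-1 for 40 min at 37 °C, washed, then viewed at once by fluorescence microscopy. Monomer read at ex 490/em 535 nm, aggregate at ex 525/em 600 nm. Ratio taken from three independent fields per group, mean ± SD.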

[10] = Toxicity in C57BL/6J mouse assessed as loss of body weight at 5 mg/kg, ip administered for 7 consecutive days; assay type: organism-based; details: in vivo, 168 h, time 7 day
[11] = Toxicity in C57BL/6J mouse assessed as diarrhea at 5 mg/kg, ip administered for 7 consecutive days; assay type: organism-based; details: in vivo, 168 h, time 7 day
[12] = test system: Mus musculus; test: (§4) Cardioprotective activity in C57BL/6J mouse model of LAD coronary artery ligation-induced acute myocardial infarction assessed as reduction in myocardial infarct size at 5 mg/kg, ip pretreated for 7 consecutive days followed by LAD coronary artery ligation after compound treatment for another 3 days by TTC staining based assay; assay type: functional, organism-based; details: time 10.0 day
Outline: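 Male/female not stated; 8-week C57BL/6J mice given daily ip doses in saline vehicle for 7 d, then permanent LAD ligation, with dosing continued 3 more days to sacrifice. Under isoflurane, hearts perfused with saline plus 40 mM KCl, cut into 4-5 transverse slices, stained with 1% TTC pH 7.4 at 37 °C for 20 min, formalin-fixed; infarct area by planimetry as % of LV area; N = 6-7 per group.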

[13] = test system: Mus musculus; test: as §4, with “epimyocardium damage” for “myocardial infarct size”, “hematoxylin and eosin” for “TTC”; assay type: functional, organism-based; details: time 10.0 day
Outline: (§5)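 Eight-week C57BL/6J mice received 5 mg/kg/day i.p. (saline vehicle) for 7 days before permanent LAD ligation, then 3 further days. Paraffin heart sections deparaffinised, stained with hematoxylin 10 min, differentiated in 0.1% HCl, counterstained with eosin 3-5 min, then examined by light microscopy.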

[14] = test system: Mus musculus; test: as §4, with “apoptosis of cardiomyocytes” for “myocardial infarct size”, “TUNEL” for “TTC”; assay type: functional, organism-based; details: time 10.0 day
Outline: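 C57BL/6J mice, 8 weeks old, given compound i.p. in saline vehicle daily for 7 days, then permanent LAD ligation with body temperature held at 37 °C. Dosing continued 3 more days until sacrifice. Sections treated with proteinase K, then TdT reaction 30 min at 37 °C and DAPI counterstain. TUNEL-positive nuclei in border area counted as % of DAPI nuclei, N = 4 per group.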

[15] = test system: Mus musculus; test: as §4, with “cardiomyocytes damage” for “myocardial infarct size”, “hematoxylin and eosin” for “TTC”; assay type: functional, organism-based; details: time 10.0 day; outline: as §5
[16] = AUClast in Sprague-Dawley rat at 1 mg/kg, iv measured upto 24 hrs by LC-MS/MS analysis; assay type: ADME, organism-based; parameters: route intravenous, dose 1 mg/kg, time <=24; details: in vivo
Outline: (§6)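 Male Sprague-Dawley rats, fasted, N = 3, given a single 1 mg/kg intravenous dose. Plasma separated by centrifugation and drug quantified by LC-MS/MS. Values reported as mean ± SD.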

[17] = AUClast in Sprague-Dawley rat at 10 mg/kg, po measured upto 24 hrs by LC-MS/MS analysis; assay type: ADME, organism-based; parameters: route oral, dose 10 mg/kg, time <=24; details: in vivo
Outline: (§7)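 A single 10 mg/kg oral (i.g.) dose was given to male Sprague-Dawley rats, N = 3. Plasma was harvested by centrifugation and measured by LC-MS/MS. Values reported as mean ± SD.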

[18] = AUCinfinity in Sprague-Dawley rat at 1 mg/kg, iv measured upto 24 hrs by LC-MS/MS analysis; assay type: ADME, organism-based; parameters: route intravenous, dose 1 mg/kg, time <=24; details: in vivo; outline: as §6
[19] = AUCinfinity in Sprague-Dawley rat at 10 mg/kg, po measured upto 24 hrs by LC-MS/MS analysis; assay type: ADME, organism-based; parameters: route oral, dose 10 mg/kg, time <=24; details: in vivo; outline: as §7
[20] = Cmax in Sprague-Dawley rat at 1 mg/kg, iv measured upto 24 hrs by LC-MS/MS analysis; assay type: ADME, organism-based; parameters: route intravenous, dose 1 mg/kg, time <=24; details: in vivo
[21] = Cmax in Sprague-Dawley rat at 10 mg/kg, po measured upto 24 hrs by LC-MS/MS analysis; assay type: ADME, organism-based; parameters: route oral, dose 10 mg/kg, time <=24; details: in vivo
[22] = Half life in Sprague-Dawley rat at 1 mg/kg, iv measured upto 24 hrs by LC-MS/MS analysis; assay type: ADME, organism-based; details: in vivo
[23] = Half life in Sprague-Dawley rat at 10 mg/kg, po measured upto 24 hrs by LC-MS/MS analysis; assay type: ADME, organism-based; details: in vivo
[24] = Apparent volume of distribution during terminal phase in Sprague-Dawley rat at 10 mg/kg, po measured upto 24 hrs by LC-MS/MS analysis; assay type: ADME, organism-based; details: in vivo, read-out: Vz/F
[25] = Apparent clearance in Sprague-Dawley rat at 10 mg/kg, po measured upto 24 hrs by LC-MS/MS analysis; assay type: ADME, organism-based; details: in vivo
[26] = Apparent volume of distribution during terminal phase in Sprague-Dawley rat at 1 mg/kg, iv measured upto 24 hrs by LC-MS/MS analysis; assay type: ADME, organism-based; details: in vivo
[27] = Oral bioavailability in Sprague-Dawley rat at 10 mg/kg measured upto 24 hrs by LC-MS/MS analysis; assay type: ADME, organism-based; details: in vivo

SMILES: CC(=O)Oc1ccc(C(=O)OCCCCNC(=N)N)cc1
- Activity [1]: 57.8%
- Activity [2]: 52.7%

SMILES: N=C(N)NCCCCOC(=O)c1ccc([N+](=O)[O-])cc1
- Activity [1]: 67.7%
- Activity [2]: 59.6%

SMILES: COc1cc(C(=O)OCC2CCN(C(=N)N)CC2)cc(OC)c1OC(C)=O
- Activity [1]: 42.7%
- Activity [2]: 47%

SMILES: N=C(N)NCCCCOC(=O)C1CCCCC1
- Activity [1]: 52.4%
- Activity [2]: 58.8%

SMILES: CC(=O)Oc1ccccc1C(=O)OCCCCNC(=N)N
- Activity [1]: 57.8%
- Activity [2]: 58.3%

SMILES: COc1cccc(C(=O)OCCCCNC(=N)N)c1OC
- Activity [1]: 69.3%
- Activity [2]: 65.3%
- EC50 [3]: 142 nM
- Activity [4]: 62.8%
- Activity [5]: Active
- Activity [6]: Active
- Activity [7]: Active
- Activity [8]: Active
- Activity [9]: Active
- Activity [10]: Non-Toxic
- Activity [11]: Non-Toxic
- Activity [12]: Active
- Activity [13]: Active
- Activity [14]: Active
- Activity [15]: Active
- AUC(0-t) at 24 h [16]: 882 ng·h/mL
- AUC(0-t) at 24 h [17]: 1630 ng·h/mL
- AUC(0-inf) [18]: 895 ng·h/mL
- AUC(0-inf) [19]: 1680 ng·h/mL
- Cmax [20]: 764 ng/mL
- Cmax [21]: 621 ng/mL
- half-life [22]: 1.63 h
- half-life [23]: 4.87 h
- Vd/F [24]: 43.7 L/kg
- CL/F [25]: 92.9 mL/min/kg
- Vz/F [26]: 3.766 L/kg
- bioavailability [27]: 18.5%

SMILES: COc1cc(/C=C/C(=O)OCCCCNC(=N)N)cc(OC)c1OC
- Activity [1]: 55.4%
- Activity [2]: 61.4%

SMILES: CCN(CC)CCOC(=O)c1cc(OC)c(O)c(OC)c1
- Activity [1]: 61.1%
- Activity [2]: 66.8%
- EC50 [3]: 207 nM
- Activity [4]: 51.7%

SMILES: COc1ccc(C(=O)OCCCCNC(=N)N)cc1
- Activity [1]: 61.2%
- Activity [2]: 58.6%

SMILES: COc1cc(C(=O)OCCNC(=N)N)cc(OC)c1O
- Activity [1]: 53.6%
- Activity [2]: 61.9%

SMILES: COc1cc(C(=O)OCC2CCN(C(=N)N)CC2)cc(OC)c1O
- Activity [1]: 56.2%
- Activity [2]: 61%

SMILES: COc1cc(C(=O)OCCCCNC(=N)N)cc(OC)c1OC
- Activity [1]: 54.1%
- Activity [2]: 53.3%

SMILES: COc1cc(C(=O)OC(C)CNC(=N)N)cc(OC)c1O (stereo unspecified)
- Activity [1]: 52.2%
- Activity [2]: 54.2%

SMILES: COc1cc(C(=O)OCCCCNC(=N)N)cc(OC)c1OC(C)=O
- Activity [1]: 52.3%
- Activity [2]: 55.2%

SMILES: COc1cc(C(=O)OCCN2CCOCC2)cc(OC)c1O
- Activity [1]: 52.3%
- Activity [2]: 50.5%

SMILES: COc1cc(C(=O)OCCCNC(=N)N)cc(OC)c1O
- Activity [1]: 50.1%
- Activity [2]: 55.2%

SMILES: N=C(N)NCCCCOC(=O)c1ccc(C(F)(F)F)cc1
- Activity [1]: 54.2%
- Activity [2]: 51.7%
